≈ marks a conversion by molar mass, not a printed value.
Assays:
Assay type in all cases: functional
Pichia kudriavzevii [1] = test: Antimicrobial activity against Candida krusei after 72 hrs by broth microdilution method
How it was run: (§1)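 MFC: after MIC reading, a sample from each well was plated on Sabouraud dextrose agar and incubated 72 h at 35 °C. MFC was taken as the minimum concentration killing >99% of the original inoculum. The MIC step was NCCLS broth microdilution in MOPS-buffered RPMI 1640 (pH 7.0), with 2 ×10⁴ cells/mL, overnight at 35 °C.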

Nakaseomyces glabratus [2] = test: Antimicrobial activity against Candida glabrata by broth microdilution method
How it was run: (§2)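 MIC by NCCLS broth microdilution. Medium was RPMI 1640 with L-glutamine, buffered with 0.165 M MOPS at pH 7.0. Twofold drug dilutions ran 0.008–200 mg/L. Inoculum was set spectrophotometrically to 10⁶ CFU/mL, then diluted in medium to 2 ×10⁴ cells/mL. Plates were incubated overnight at 35 °C in humid air, agitated, and read visually and at 450 nm.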

Pichia kudriavzevii [3] = test: Antimicrobial activity against Candida krusei by broth microdilution method; how it was run: as §2
Candida parapsilosis [4] = test: Antimicrobial activity against Candida parapsilosis after 72 hrs by broth microdilution method; settings: Lodderomyces parapsilosis; how it was run: as §1
Nakaseomyces glabratus [5] = test: Antimicrobial activity against Candida glabrata after 72 hrs by broth microdilution method; how it was run: as §1
Candida albicans [6] = test: Antimicrobial activity against Candida albicans ATCC 10231 by broth microdilution method; how it was run: as §2
Candida parapsilosis [7] = test: Antimicrobial activity against Candida parapsilosis by broth microdilution method; settings: Lodderomyces parapsilosis; how it was run: as §2
Candida albicans [8] = test: Antimicrobial activity against Candida albicans ATCC 10231 after 72 hrs by broth microdilution method; settings: ATCC 10231, 72 h; how it was run: as §1

Row | SMILES | MFC (Pichia kudriavzevii [1]) | MIC (Nakaseomyces glabratus [2]) | MIC (Pichia kudriavzevii [3]) | MFC (Candida parapsilosis [4]) | MFC (Nakaseomyces glabratus [5]) | MIC (Candida albicans [6]) | MIC (Candida parapsilosis [7]) | MFC (Candida albicans [8])
1 | COCCC(=O)NNc1[nH]c(-c2ccccc2)cc1C(=O)OC | 25 µg/mL (≈ 78.8 µM) | 6.25 µg/mL (≈ 19.7 µM) | 12.5 µg/mL (≈ 39.4 µM) | 100 µg/mL (≈ 315 µM) | 25 µg/mL (≈ 78.8 µM) | 6.25 µg/mL (≈ 19.7 µM) | 12.5 µg/mL (≈ 39.4 µM) | 12.5 µg/mL (≈ 39.4 µM)
2 | COCCC(=O)NNc1[nH]c(-c2ccccc2)cc1C#N | 12.5 µg/mL (≈ 44 µM) | 3.25 µg/mL (≈ 11.4 µM) | 6.25 µg/mL (≈ 22 µM) | 25 µg/mL (≈ 87.9 µM) | 12.5 µg/mL (≈ 44 µM) | 6.25 µg/mL (≈ 22 µM) | 6.25 µg/mL (≈ 22 µM) | 6.25 µg/mL (≈ 22 µM)
3 | COC(=O)c1cc(-c2ccccc2)[nH]c1NNC(C)=O | 12.5 µg/mL (≈ 45.7 µM) | 6.25 µg/mL (≈ 22.9 µM) | 12.5 µg/mL (≈ 45.7 µM) | 25 µg/mL (≈ 91.5 µM) | 25 µg/mL (≈ 91.5 µM) | 3.12 µg/mL (≈ 11.4 µM) | 6.25 µg/mL (≈ 22.9 µM) | 6.25 µg/mL (≈ 22.9 µM)
4 | CCOC(=O)c1cc(-c2ccc(C)cc2)[nH]c1NNC(=O)C(C)C | 100 µg/mL (≈ 304 µM) | > 100 µg/mL | 25 µg/mL (≈ 75.9 µM) | > 100 µg/mL | > 100 µg/mL | 6.25 µg/mL (≈ 19 µM) | 25 µg/mL (≈ 75.9 µM) | 12.5 µg/mL (≈ 37.9 µM)
5 | CCOC(=O)c1cc(-c2ccc(OC)cc2)[nH]c1NNC(=O)C(C)C | > 100 µg/mL | > 100 µg/mL | 12.5 µg/mL (≈ 36.2 µM) | > 100 µg/mL | > 100 µg/mL | 6.25 µg/mL (≈ 18.1 µM) | 6.25 µg/mL (≈ 18.1 µM) | 12.5 µg/mL (≈ 36.2 µM)
6 | CCOC(=O)c1cc(-c2ccccc2)[nH]c1NNC(=O)C(C)C | > 100 µg/mL | 6.25 µg/mL (≈ 19.8 µM) | > 100 µg/mL | 100 µg/mL (≈ 317 µM) | 12.5 µg/mL (≈ 39.6 µM) | > 100 µg/mL | 25 µg/mL (≈ 79.3 µM) | > 100 µg/mL
7 | COc1ccc(-c2cc(C#N)c(NNC(=O)C(C)C)[nH]2)cc1 | > 100 µg/mL | 50 µg/mL (≈ 168 µM) | 50 µg/mL (≈ 168 µM) | > 100 µg/mL | > 100 µg/mL | 3.12 µg/mL (≈ 10.5 µM) | 25 µg/mL (≈ 83.8 µM) | 3.12 µg/mL (≈ 10.5 µM)
8 | COCC(=O)NNc1[nH]c(-c2ccccc2)cc1C#N | 25 µg/mL (≈ 92.5 µM) | 25 µg/mL (≈ 92.5 µM) | 6.25 µg/mL (≈ 23.1 µM) | 6.25 µg/mL (≈ 23.1 µM) | 50 µg/mL (≈ 185 µM) | 6.25 µg/mL (≈ 23.1 µM) | 6.25 µg/mL (≈ 23.1 µM) | 6.25 µg/mL (≈ 23.1 µM)
9 | CCC(=O)NNc1[nH]c(-c2ccccc2)cc1C#N | 12.5 µg/mL (≈ 49.2 µM) | 3.12 µg/mL (≈ 12.3 µM) | 1.56 µg/mL (≈ 6.13 µM) | 12.5 µg/mL (≈ 49.2 µM) | 12.5 µg/mL (≈ 49.2 µM) | 3.12 µg/mL (≈ 12.3 µM) | 3.12 µg/mL (≈ 12.3 µM) | 6.25 µg/mL (≈ 24.6 µM)
10 | CCCC(=O)NNc1[nH]c(-c2ccccc2)cc1C(=O)OCC | > 100 µg/mL | > 100 µg/mL | > 100 µg/mL | > 100 µg/mL | > 100 µg/mL | 12.5 µg/mL (≈ 39.6 µM) | 100 µg/mL (≈ 317 µM) | 12.5 µg/mL (≈ 39.6 µM)
11 | COCC(=O)NNc1[nH]c(-c2ccc(OC)cc2)cc1C#N | 12.5 µg/mL (≈ 41.6 µM) | 25 µg/mL (≈ 83.2 µM) | 6.25 µg/mL (≈ 20.8 µM) | 12.5 µg/mL (≈ 41.6 µM) | 50 µg/mL (≈ 166 µM) | 6.25 µg/mL (≈ 20.8 µM) | 6.25 µg/mL (≈ 20.8 µM) | 6.25 µg/mL (≈ 20.8 µM)
12 | CCC(=O)NNc1[nH]c(-c2ccccc2)cc1C(=O)OC | 25 µg/mL (≈ 87 µM) | 6.25 µg/mL (≈ 21.8 µM) | 12.5 µg/mL (≈ 43.5 µM) | 12.5 µg/mL (≈ 43.5 µM) | 25 µg/mL (≈ 87 µM) | 3.12 µg/mL (≈ 10.9 µM) | 6.25 µg/mL (≈ 21.8 µM) | 6.25 µg/mL (≈ 21.8 µM)
13 | CCOC(=O)c1cc(-c2ccc(Cl)cc2)[nH]c1NNC(C)=O | 50 µg/mL (≈ 155 µM) | > 100 µg/mL | 25 µg/mL (≈ 77.7 µM) | 25 µg/mL (≈ 77.7 µM) | > 100 µg/mL | > 100 µg/mL | 12.5 µg/mL (≈ 38.8 µM) | > 100 µg/mL
14 | CCOC(=O)c1cc(-c2ccc(C)cc2)[nH]c1NNC(=O)Cc1ccc(OC)cc1 | > 100 µg/mL | > 100 µg/mL | 100 µg/mL (≈ 245 µM) | > 100 µg/mL | > 100 µg/mL | > 100 µg/mL | 100 µg/mL (≈ 245 µM) | > 100 µg/mL
15 | CCOC(=O)c1cc(-c2ccc(Cl)cc2)[nH]c1NNC(=O)Cc1ccc(OC)cc1 | > 100 µg/mL | > 100 µg/mL | > 100 µg/mL | > 100 µg/mL | > 100 µg/mL | > 100 µg/mL | > 100 µg/mL | > 100 µg/mL
16 | CCOC(=O)c1cc(-c2ccc(OC)cc2)[nH]c1NNC(C)=O | 25 µg/mL (≈ 78.8 µM) | 6.25 µg/mL (≈ 19.7 µM) | 12.5 µg/mL (≈ 39.4 µM) | 50 µg/mL (≈ 158 µM) | 12.5 µg/mL (≈ 39.4 µM) | 3.12 µg/mL (≈ 9.83 µM) | 50 µg/mL (≈ 158 µM) | 3.12 µg/mL (≈ 9.83 µM)
17 | COCCC(=O)NNc1[nH]c(-c2ccc(OC)cc2)cc1C#N | 6.25 µg/mL (≈ 19.9 µM) | 6.25 µg/mL (≈ 19.9 µM) | 3.12 µg/mL (≈ 9.93 µM) | 12.5 µg/mL (≈ 39.8 µM) | 12.5 µg/mL (≈ 39.8 µM) | 3.12 µg/mL (≈ 9.93 µM) | 6.25 µg/mL (≈ 19.9 µM) | 6.25 µg/mL (≈ 19.9 µM)
18 | CCOC(=O)c1cc(-c2ccc(Cl)cc2)[nH]c1NNC(=O)C(C)C | > 100 µg/mL | > 100 µg/mL | > 100 µg/mL | > 100 µg/mL | > 100 µg/mL | > 100 µg/mL | > 100 µg/mL | > 100 µg/mL
19 | CCOC(=O)NNc1[nH]c(-c2ccccc2)cc1C#N | 6.25 µg/mL (≈ 23.1 µM) | 3.12 µg/mL (≈ 11.5 µM) | 3.12 µg/mL (≈ 11.5 µM) | 12.5 µg/mL (≈ 46.2 µM) | 6.25 µg/mL (≈ 23.1 µM) | 3.12 µg/mL (≈ 11.5 µM) | 6.25 µg/mL (≈ 23.1 µM) | 3.12 µg/mL (≈ 11.5 µM)
